system: NF-κB; experiment: NF-κB activation using THP1-Blue NF-κB cells; format: cell-based, human; details: Homo sapiens, 20 h, read-out: NF-κB SEAP Compound alone % Activation
Outline: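 THP1-Blue NF-κB cells carry a stably integrated NF-κB-inducible SEAP. They were plated at 10^5 cells/well in RPMI with 10% FBS, penicillin, streptomycin and Normocin, then treated for 20 h with 5 μM test compound (0.5% DMSO final), alone or with LPS at 10 ng/mL. Supernatant SEAP was read colorimetrically at 630 nm. Signals were two-point normalized: baseline (vehicle or LPS) 100%, reference hit 200%.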

Row | Structure (SMILES) | activation at 5 µM [%]
1 | Cc1ccccc1-c1csc(NC(=O)c2ccc(S(=O)(=O)N3CCCCC3)cc2)n1 [Compound 12b, 4-(piperidin-1-ylsulfonyl)-N-(4-(o-tolyl)thiazol-2-yl)benzamide] | 100
2 | Cc1cccc(-c2csc(NC(=O)c3ccc(S(=O)(=O)N4CCCCC4)cc3)n2)c1 [Compound 12c, 4-(piperidin-1-ylsulfonyl)-N-(4-(m-tolyl)thiazol-2-yl)benzamide] | 100
3 | Cc1csc(NC(=O)c2ccc(S(=O)(=O)N3CCCCC3)cc2)n1 [Compound 12g, N-(4-methylthiazol-2-yl)-4-(piperidin-1-ylsulfonyl)benzamide] | 100
4 | CCc1csc(NC(=O)c2ccc(S(=O)(=O)N3CCCCC3)cc2)n1 [Compound 12h, N-(4-ethylthiazol-2-yl)-4-(piperidin-1-ylsulfonyl)benzamide] | 100
5 | CCCc1csc(NC(=O)c2ccc(S(=O)(=O)N3CCCCC3)cc2)n1 [Compound 12i, 4-(piperidin-1-ylsulfonyl)-N-(4-propylthiazol-2-yl)benzamide] | 100

same assay, conditions: compound alone, 5 μM, 20h

Row | Structure (SMILES) | NF-κB activity (in words, SAR text to Table 1)
6 | Cc1ccccc1-c1csc(NC(=O)c2ccc(S(=O)(=O)N3CCCCC3)cc2)n1 [Compound 12b, 4-(piperidin-1-ylsulfonyl)-N-(4-(o-tolyl)thiazol-2-yl)benzamide] | inactive
7 | Cc1cccc(-c2csc(NC(=O)c3ccc(S(=O)(=O)N4CCCCC4)cc3)n2)c1 [Compound 12c, 4-(piperidin-1-ylsulfonyl)-N-(4-(m-tolyl)thiazol-2-yl)benzamide] | inactive
8 | Cc1ccc(Br)cc1-c1csc(NC(=O)c2ccc(S(=O)(=O)N3CCCCC3)cc2)n1 [Compound 12e, N-(4-(5-bromo-2-methylphenyl)thiazol-2-yl)-4-(piperidin-1-ylsulfonyl)benzamide] | active
9 | Cc1ccc(C)c(Cc2csc(NC(=O)c3ccc(S(=O)(=O)N4CCCCC4)cc3)n2)c1 [Compound 12f, N-(4-(2,5-dimethylbenzyl)thiazol-2-yl)-4-(piperidin-1-ylsulfonyl)benzamide] | inactive
10 | Cc1csc(NC(=O)c2ccc(S(=O)(=O)N3CCCCC3)cc2)n1 [Compound 12g, N-(4-methylthiazol-2-yl)-4-(piperidin-1-ylsulfonyl)benzamide] | None of these molecules had any NF-κB activity
11 | CCc1csc(NC(=O)c2ccc(S(=O)(=O)N3CCCCC3)cc2)n1 [Compound 12h, N-(4-ethylthiazol-2-yl)-4-(piperidin-1-ylsulfonyl)benzamide] | None of these molecules had any NF-κB activity
12 | CCCc1csc(NC(=O)c2ccc(S(=O)(=O)N3CCCCC3)cc2)n1 [Compound 12i, 4-(piperidin-1-ylsulfonyl)-N-(4-propylthiazol-2-yl)benzamide] | None of these molecules had any NF-κB activity
13 | CC(C)(C)Cc1csc(NC(=O)c2ccc(S(=O)(=O)N3CCCCC3)cc2)n1 [Compound 12j, N-(4-neopentylthiazol-2-yl)-4-(piperidin-1-ylsulfonyl)benzamide] | None of these molecules had any NF-κB activity
14 | CC(C)(C)c1csc(NC(=O)c2ccc(S(=O)(=O)N3CCCCC3)cc2)n1 [Compound 12k, N-(4-(tert-butyl)thiazol-2-yl)-4-(piperidin-1-ylsulfonyl)benzamide] | None of these molecules had any NF-κB activity
15 | Cc1cccc(-c2csc(NC(=O)c3ccc(S(=O)(=O)N4CCCCC4)cc3)n2)c1C [Compound 12l, N-(4-(2,3-dimethylphenyl)thiazol-2-yl)-4-(piperidin-1-ylsulfonyl)benzamide] | retained activity
16 | Cc1cc(C)cc(-c2csc(NC(=O)c3ccc(S(=O)(=O)N4CCCCC4)cc3)n2)c1 [Compound 12o, N-(4-(3,5-dimethylphenyl)thiazol-2-yl)-4-(piperidin-1-ylsulfonyl)benzamide] | inactive
17 | Cc1cccc(C)c1-c1csc(NC(=O)c2ccc(S(=O)(=O)N3CCCCC3)cc2)n1 [Compound 12p, N-(4-(2,6-dimethylphenyl)thiazol-2-yl)-4-(piperidin-1-ylsulfonyl)benzamide] | retained activity
18 | O=C(Nc1nc(-c2cccc3ccccc23)cs1)c1ccc(S(=O)(=O)N2CCCCC2)cc1 [Compound 12q, N-(4-(naphthalen-1-yl)thiazol-2-yl)-4-(piperidin-1-ylsulfonyl)benzamide] | equally potent
19 | Cc1ccc2c(c1)-c1nc(NC(=O)c3ccc(S(=O)(=O)N4CCCCC4)cc3)sc1C2 [Compound 12r, N-(5-methyl-8H-indeno[1,2-d]thiazol-2-yl)-4-(piperidin-1-ylsulfonyl)benzamide] | weakly active
20 | Cc1ccc2c(c1)-c1nc(NC(=O)c3ccc(S(=O)(=O)N4CCCCC4)cc3)sc1CC2 [Compound 12s, N-(8-methyl-4,5-dihydronaphtho[1,2-d]thiazol-2-yl)-4-(piperidin-1-ylsulfonyl)benzamide] | weakly active
21 | C#Cc1ccc(C)c(-c2csc(NC(=O)c3ccc(S(=O)(=O)N4CCCCC4)cc3)n2)c1 [Compound 12t, N-(4-(5-ethynyl-2-methylphenyl)thiazol-2-yl)-4-(piperidin-1-ylsulfonyl)benzamide] | inactive
22 | CCc1ccc(C)c(-c2csc(NC(=O)c3ccc(S(=O)(=O)N4CCCCC4)cc3)n2)c1 [Compound 12u, N-(4-(5-ethyl-2-methylphenyl)thiazol-2-yl)-4-(piperidin-1-ylsulfonyl)benzamide] | regained the NF-κB activity

Row | Structure (SMILES) | NF-κB activity (in words, SAR text to Table 1)
23 | Cc1ccc(C)c(-c2c[nH]c(NC(=O)c3ccc(S(=O)(=O)N4CCCCC4)cc3)n2)c1 [Compound 18a, N-(4-(2,5-dimethylphenyl)-1H-imidazol-2-yl)-4-(piperidin-1-ylsulfonyl)benzamide] | none of these molecules that replaced the thiazole functionality was active
24 | Cc1ccc(C)c(-c2cccc(NC(=O)c3ccc(S(=O)(=O)N4CCCCC4)cc3)n2)c1 [Compound 18b, N-(6-(2,5-dimethylphenyl)pyridin-2-yl)-4-(piperidin-1-ylsulfonyl)benzamide] | none of these molecules that replaced the thiazole functionality was active
25 | Cc1ccc(C)c(-c2ccc(NC(=O)c3ccc(S(=O)(=O)N4CCCCC4)cc3)nc2)c1 [Compound 18c, N-(5-(2,5-dimethylphenyl)pyridin-2-yl)-4-(piperidin-1-ylsulfonyl)benzamide] | none of these molecules that replaced the thiazole functionality was active
26 | Cc1ccc(C)c(-c2ccc(NC(=O)c3ccc(S(=O)(=O)N4CCCCC4)cc3)cn2)c1 [Compound 18d, N-(6-(2,5-dimethylphenyl)pyridin-3-yl)-4-(piperidin-1-ylsulfonyl)benzamide] | none of these molecules that replaced the thiazole functionality was active
27 | Cc1ccc(C)c(-c2cnc(NC(=O)c3ccc(S(=O)(=O)N4CCCCC4)cc3)s2)c1 [Compound 18e, N-(5-(2,5-dimethylphenyl)thiazol-2-yl)-4-(piperidin-1-ylsulfonyl)benzamide] | none of these molecules that replaced the thiazole functionality was active
28 | Cc1ccc(C)c(-c2nnc(NC(=O)c3ccc(S(=O)(=O)N4CCCCC4)cc3)s2)c1 [Compound 18f, N-(5-(2,5-dimethylphenyl)-1,3,4-thiadiazol-2-yl)-4-(piperidin-1-ylsulfonyl)benzamide] | none of these molecules that replaced the thiazole functionality was active
29 | CCN(CC)c1sc(NC(=O)c2ccc(S(=O)(=O)N3CCCCC3)cc2)nc1-c1cc(C)ccc1C [Compound 18g, N-(5-(diethylamino)-4-(2,5-dimethylphenyl)thiazol-2-yl)-4-(piperidin-1-ylsulfonyl)benzamide] | completely inactive
30 | Cc1ccc(C)c(-c2nc(NC(=O)c3ccc(S(=O)(=O)N4CCCCC4)cc3)sc2N2CCCCC2)c1 [Compound 18h, N-(4-(2,5-dimethylphenyl)-5-(piperidin-1-yl)thiazol-2-yl)-4-(piperidin-1-ylsulfonyl)benzamide] | completely inactive
31 | Cc1ccc(C)c(-c2nc(NC(=O)c3ccc(S(=O)(=O)N4CCCCC4)cc3)sc2-c2ccccc2)c1 [Compound 18i, N-(4-(2,5-dimethylphenyl)-5-phenylthiazol-2-yl)-4-(piperidin-1-ylsulfonyl)benzamide] | completely inactive
32 | Cc1ccc(C)c(-c2nc(NC(=O)c3ccc(S(=O)(=O)N4CCCCC4)cc3)sc2-c2ccco2)c1 [Compound 18j, N-(4-(2,5-dimethylphenyl)-5-(furan-2-yl)thiazol-2-yl)-4-(piperidin-1-ylsulfonyl)benzamide] | completely inactive
33 | CCSc1sc(NC(=O)c2ccc(S(=O)(=O)N3CCCCC3)cc2)nc1-c1cc(C)ccc1C [Compound 18k, N-(4-(2,5-dimethylphenyl)-5-(ethylthio)thiazol-2-yl)-4-(piperidin-1-ylsulfonyl)benzamide] | completely inactive
34 | CCOc1sc(NC(=O)c2ccc(S(=O)(=O)N3CCCCC3)cc2)nc1-c1cc(C)ccc1C [Compound 18l, N-(4-(2,5-dimethylphenyl)-5-ethoxythiazol-2-yl)-4-(piperidin-1-ylsulfonyl)benzamide] | partial activity
35 | C#Cc1sc(NC(=O)c2ccc(S(=O)(=O)N3CCCCC3)cc2)nc1-c1cc(C)ccc1C [Compound 18o, N-(4-(2,5-dimethylphenyl)-5-ethynylthiazol-2-yl)-4-(piperidin-1-ylsulfonyl)benzamide] | weak activity
36 | CCC#Cc1sc(NC(=O)c2ccc(S(=O)(=O)N3CCCCC3)cc2)nc1-c1cc(C)ccc1C [Compound 18p, N-(5-(but-1-yn-1-yl)-4-(2,5-dimethylphenyl)thiazol-2-yl)-4-(piperidin-1-ylsulfonyl)benzamide] | very potent
37 | Cc1ccc(C)c(-c2csc(NCc3ccc(S(=O)(=O)N4CCCCC4)cc3)n2)c1 [Compound 34a, 4-(2,5-dimethylphenyl)-N-(4-(piperidin-1-ylsulfonyl)benzyl)thiazol-2-amine] | inactive
38 | Cc1ccc(C)c(-c2csc(N(C)C(=O)c3ccc(S(=O)(=O)N4CCCCC4)cc3)n2)c1 [Compound 34c, N-(4-(2,5-dimethylphenyl)thiazol-2-yl)-N-methyl-4-(piperidin-1-ylsulfonyl)benzamide] | inactive

Reference: article PMC8992012 (Bioorganic & medicinal chemistry, 2021)
